Screening results (PubChem BioAssay)
MEKK3 PB1 HTS: MEKK3-MEK5 PB1 interaction, increase or decrease. Q99759. bead-based flow cytometry, Alexa488-MEK5 binding to MEKK3; actives lie on both sides; 0 = blocked by unlabeled MEK5, 100 = vehicle. binding response (% of control), % at 10 µM. 1.4% of 290,000 active;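 active = binding response more than 3 SD above or below the average of its plate-row segment, actives on both sides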;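 note: Alexa488 bead fluorescence after subtracting the streptavidin-only scavenger bead signal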
Target sequence (Q99759 whole entry, looked up): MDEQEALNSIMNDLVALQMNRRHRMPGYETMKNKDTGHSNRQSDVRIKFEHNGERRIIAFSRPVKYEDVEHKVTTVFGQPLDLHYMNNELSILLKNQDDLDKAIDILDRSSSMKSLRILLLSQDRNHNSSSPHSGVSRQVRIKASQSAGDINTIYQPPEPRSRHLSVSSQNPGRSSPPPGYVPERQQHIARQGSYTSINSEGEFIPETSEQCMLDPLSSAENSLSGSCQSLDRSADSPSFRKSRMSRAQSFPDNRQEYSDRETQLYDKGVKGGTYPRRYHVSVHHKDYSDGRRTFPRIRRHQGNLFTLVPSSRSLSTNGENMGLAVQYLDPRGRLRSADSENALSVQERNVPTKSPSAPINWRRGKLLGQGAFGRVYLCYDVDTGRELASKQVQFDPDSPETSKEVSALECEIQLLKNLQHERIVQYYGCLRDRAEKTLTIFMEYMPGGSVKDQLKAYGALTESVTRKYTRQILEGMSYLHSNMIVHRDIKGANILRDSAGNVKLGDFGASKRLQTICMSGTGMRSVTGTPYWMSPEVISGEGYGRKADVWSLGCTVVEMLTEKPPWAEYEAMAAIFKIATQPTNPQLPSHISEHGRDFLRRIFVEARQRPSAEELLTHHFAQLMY
MEKK2mut PB1 HTS: signal of MEK5 binding to mutant human MEKK2 PB1 domain; percent response, % at 10 µM; bead flow cytometry, Alexa488-MEK5 binding to MEKK2 mutant; 0.35% of 290,000 active; AID 1530; in the data active = percent response above about 24%, passing the limit was not always enough
ATG4B inhibitor: blocks human ATG4B protease cleavage of LC3 substrate; AID 504462; 0.51% of 340,000 active; inhibition, % at 8.33 µM; ATG4B cleavage of LC3-PLA2, NBD-HPC fluorescence, 1 h; in the data active = inhibition above about 40%
Dynein transport: blocks dynein driven cargo transport along microtubules | 3617.4 mouse cells, GR-EGFP nuclear translocation imaging; test concentration mostly 20 µM; stimulated with dexamethasone, 1 µM; active compounds read low | z-score, hits read low | 0.47% of 220,000 active | AID 1381;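 active = plate z-score of nuclear minus cytoplasmic receptor signal below a set negative limit, without overly bright fluorescence or cell loss, cut at about -3.5 in these data, passing the limit was not always enough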;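 note: z-score of nuclear minus cytoplasmic ring GR-EGFP intensity difference per well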
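Schedule: 48 h induction, then 1 h compound, then 30 min agonist, 37 °C. Buffer or medium: tetracycline-free induction medium containing charcoal-stripped FBS. Reagent: 1.0 µM final dexamethasone stimulus. Evaluation: nuclear versus cytoplasmic GR-EGFP signal, averaged per well. Signal: high-content fluorescence imaging after fixation.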
B2AR ag: activates human beta-2 adrenergic receptor causing internalization; Am2.2-beta2AR cells, FAP receptor internalization, flow cytometry; response, % (no concentration beside the values); 0.43% of 340,000 active;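 active = response above a set limit, near 3 SD of response in nonfluorescent compounds, cut at about 42% in these data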
MEKK2wt PB1 HTS: raises or lowers MEK5 binding to wildtype human MEKK2 PB1 domain | 1.1% of 290,000 active | Q9Y2U5 | AID 1531 | binding response (% of control), % at 10 µM | bead flow cytometry, Alexa488-MEK5 binding to MEKK2 WT; actives lie on both sides; in the data active = binding response below about 67% or above about 130%
MEKK2wt confirm: raises or lowers MEK5 binding to wildtype human MEKK2, retest. bead flow cytometry, Alexa488-MEK5 binding to MEKK2 WT; actives lie on both sides. 2.4% of 5,900 active. shares compounds with MEKK3 PB1 HTS. binding response (% of control), % at 10 µM; in the data active = binding response below about 16% or above about 210%; inactive = in between
MEKK2mut-MEK5: signal of MEK5 binding to mutant human MEKK2, retest. shares compounds with MEKK3 PB1 HTS. bead flow cytometry, Alexa488-MEK5 binding to MEKK2 mutant. percent response, % at 10 µM. 2% of 5,900 active; in the data active = percent response mostly above about 71%, no sharp cut-off; inactive = mostly below about 38%;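 note: higher means compound restores mutant binding toward wildtype level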
MEKK3 confirm: MEKK3-MEK5 PB1 inhibition, single concentration confirmation; shares compounds with MEKK3 PB1 HTS; bead flow cytometry, Alexa488-MEK5 binding to MEKK3; active compounds read low; binding response (% of control), % at 10 µM; 1.8% of 5,900 active;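 active = binding response below 72% of control, or above a set upper limit, though filed actives all read lower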;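 note: 100% = DMSO only wells and 0% = binding blocked by excess unlabeled MEK5; lower values mean stronger disruption of MEK5 binding to MEKK3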
Numbers without * were called inactive; i = inactive; / = not tested or not shown; [ ] = another dose, or the depositor's remark. Rows were chosen to be rich in hits. Some 2.9% of all compounds tested hit in one or more screens of this group.

SMILES	MEKK3 PB1 HTS	MEKK2mut PB1 HTS	ATG4B inhibitor	Dynein transport	B2AR ag	MEKK2wt PB1 HTS	MEKK2wt confirm	MEKK2mut-MEK5	MEKK3 confirm
COc1ccc(CCNC(=O)/C(=C/c2cccnc2)NC(=O)c2ccccc2)cc1	128.0*	-1.0	-1.6	-0.0102	-12.1	101.0	96.0	-11.0	101.0
COc1ccc(-c2ccc3c(n2)sc2c(=O)[nH]c(=O)[nH]c23)cc1OC	101.0	-2.0	/	0.482	/	103.0	/	/	/
N#C/C(=C/c1ccc(-c2ccc(S(N)(=O)=O)cc2)o1)C(=O)Nc1ccccc1	102.0	7.0	-4.0	-0.148	3.0	101.0	/	/	/
O=C(NNCC(O)COc1ccccc1)c1ccccc1 (stereo unspecified)	138.0*	0.0	0.6	-0.481	-6.6	105.0	91.0	-6.0	101.0
CC(C)NC[C@H](O)c1ccc(O)c(O)c1	/	/	-5.3	/	/	/	/	/	/
O=C(C1=C[C@@H](c2ccc(C(F)(F)F)cc2)C[C@@H](OCCCCO)O1)N1CCN(Cc2ccccc2)CC1	73.0*[inhibitor]	2.0	-16.7	-0.845	4.1	103.0	107.0	3.0	104.0
Cc1[nH]c2ccccc2c1/C=N/NC(=O)c1cccs1	98.0	128.0*	-7.9	-0.153	-6.8	88.0	104.0	2.0	98.0
CCCCN1C(=O)CC(C(=O)O)C1c1ccc(OC)cc1 (stereo unspecified)	97.0	-5.0	0.6	-0.0756	4.4	91.0	/	/	/
CCN1C(=O)C2C(c3ccc(O)c(OC)c3)NC(C)(C(=O)OC)C2C1=O (stereo unspecified)	96.0	-6.0	-5.5	-0.157	-2.9	94.0	/	/	/
CNS(=O)(=O)c1cccc(C(=O)OCC(=O)NC2CCCC(C)C2C)c1 (stereo unspecified)	/	/	-12.8	/	8.2	/	/	/	/
CN(Cc1ccccc1)C(=O)C1CCC(CNS(=O)(=O)c2cccc3cccnc23)CC1 (stereo unspecified)	131.0*	26.0	-9.4	-0.0841	4.7	119.0	106.0	2.0	99.0
COc1cc(OC)cc(C(=O)Nn2c(C)nc3ccccc3c2=O)c1	/	/	-0.6	-0.0573	-27.4	/	/	/	/
N#C/C(=C/c1ccc(-c2ccc(S(N)(=O)=O)cc2)o1)c1nc2ccccc2s1	63.0*[inhibitor]	45.0	32.3	-5.43	i	28.0*[inhibitor]	96.0	3.0	103.0
O=C(NCc1ccc(F)cc1)C1Cc2ccccc2CN1C(=O)c1ccco1 (stereo unspecified)	69.0*[inhibitor]	-2.0	0.1	-0.677	-5.5	84.0	105.0	7.0	108.0
COc1ccc(N2C(=O)/C(=C/c3ccc([N+](=O)[O-])cc3)C=C2c2ccccc2)cc1	76.0*[inhibitor]	-6.0	2.7	-3.07	12.9	-10.0*	88.0	-5.0	91.0
CCc1ccc(Nc2n[n+](C)c(-c3ccncc3)s2)cc1	99.0	-7.0	-9.2	/	-5.0	102.0	/	/	/
Oc1ccccc1Nc1nc(NCc2ccccc2)c2ccccc2n1	114.0	67.0*	10.2	-0.124	29.0	216.0*	192.0	54.0	111.0
Cn1c(N)c(C(=O)CSc2nnc(-c3ccccc3F)n2N)c(=O)n(C)c1=O	47.0*[inhibitor]	-19.0	1.3	-0.133	-10.0	56.0	101.0	3.0	104.0
O=C(Nc1nc2ccsc2c(=O)s1)C1CCC1	129.0*	32.0	10.8	0.668	-0.5	116.0	99.0	0.0	102.0
c1ccc(N2CCN(c3nc(NCc4ccco4)c4ccccc4n3)CC2)cc1	106.0	19.0	5.0	2.84	14.2	145.0*	162.0	39.0	106.0
